# Source: PubChem
# ARNT TACC3 PPI – disruptors of human ARNT/TACC3 interaction; Q9Y6A5; AlphaScreen His-ARNT PAS-B/GST-TACC3 binding, luminescence; TACC3 fragment carries E629A point mutation; inhibition, % at 9.99 µM; hit rate 0.66% among 390,000;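 active = mean inhibition of replicates at least 50% and at least half of replicates each reaching 50%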;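 also: 0% = complete ARNT plus TACC3 wells and 100% = ARNT alone without TACC3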
# CAL PDZ FP-1 – inhibitors of human CAL PDZ peptide binding; purified CAL PDZ, TMR-peptide fluorescence polarization, 1 h; inhibition, % at 20 µM; hit rate 0.02% among 330,000;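 active = highest replicate inhibition of at least 40%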;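 also: plate controls were DMSO neutral control wells for no effect and unlabeled competitor peptide control wells for full effect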
#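 Test system: tagged CAL PDZ domain / Buffer or medium: sodium phosphate/NaCl buffer pH 7.4 with TCEP, IgG, Thesit / Reagent: TMR-labelled reporter peptide T*-PRC34 bound in PDZ groove / Compound dosing: single point, 20 µM / Schedule: 1 h incubation at room temperature before polarization reading / Technique: fluorescence polarization (mP) / Benchmarks: unlabelled peptide, DMSO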
# CaV13 FRET inh – Primary screen for inhibitors of IQ motif and Ca2+-dependent inactivation inhibitor domain binding in CACNA1D, Förster resonance energy transfer in living cells, …. inhibition, % at 12.3 µM. hit rate 0.098% among 340,000. HEK cells, CFP/YFP FRET ICDI-IQ, plate reader, 10 min; percent FRET-ratio fall versus neutral wells;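 active = mean replicate inhibition of at least 30% and at least 1% of replicates passing that level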;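 also: 0% = median of the neutral control wells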
# CAL PDZ FP-2 – inhibitors of human CAL PDZ peptide binding; inhibition, % at 24.9 µM; AID 602252; Q9HD26; hit rate 0.92% among 300,000; purified CAL PDZ, TMR-peptide fluorescence polarization, 1 h;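 active = mean inhibition of at least 30% with at least half of replicates also reaching 30%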;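 also: 0% = DMSO neutral control and 100% = excess unlabeled competitor peptide PRC23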
# * marks the source's active call; other numbers are inactive results; · = no result given; + = active, no number. Most compounds without a hit are left out; they make up all but 1.2% or so of the library.
SMILES,ARNT TACC3 PPI,CAL PDZ FP-1,CaV13 FRET inh,CAL PDZ FP-2
CCn1nnc(NC(=O)Cc2ccc(Cl)cc2)n1,-11,-1,-7,102*
Cc1cccc(C(=O)N2CCCC(CCC(=O)N3CCN(c4ccccn4)CC3)C2)c1C (stereo not drawn),2,-1,-7,·
CCN(C(=S)Nc1cccnc1)c1cccc2ccccc12,51*,0,-7,-5
CN(C)C(=O)C[C@@H]1C=C[C@H](NC(=O)C2CC2)[C@H](CO)O1,4,·,·,·
Cc1cc(C)c(OCC(=O)Nc2ccc3c(c2)OCO3)cc1C,·,-2,-4,+
CCOCCc1nnc(NC(=O)CCC2CCCCC2)s1,-5,-6,-3,74*
C[C@@H]1CN([C@H](C)CO)S(=O)(=O)c2ccc(C3=CCCC3)cc2O[C@H]1CN(C)Cc1cccnc1,7,·,·,·
CCOC(=O)c1[nH]c2ccc(C)cc2c1NC(=O)CN1CCCCC1,5,-1,0,0
CCOC(=O)C1CCN(C(=O)/C(=C/c2ccccc2)NC(=O)c2ccccc2)CC1,-5,·,-6,51*
Cc1nnc(NC(=O)c2ccc3ccccc3c2)o1,52*,0,-5,-4
Cc1ccc(S(=O)(=O)N(C)C[C@H]2OCCCC[C@@H](C)Oc3ccc(NS(=O)(=O)c4cn(C)cn4)cc3C(=O)N([C@H](C)CO)C[C@@H]2C)cc1,-15,·,·,·
CN(C(=O)COC(=O)c1ccc(Br)c(S(=O)(=O)N2CCOCC2)c1)C1CCCCC1,-1,12,-5,+
O=C(Nc1ccccc1)C1=C(c2ccccc2)S(=O)(=O)CCS1(=O)=O,-1,-1,3,34*
CCOCCCNC(=O)N[C@H](C(=O)OC)C(C)CC (stereo partly drawn),-2,0,-9,-6
COc1ccc(/C(C)=N/NC(=O)c2ccncc2)cc1,47*,0,1,-3
CO[C@@H]1CN(C)C(=O)c2ccc(NC(=O)C3CC3)cc2OC[C@@H](C)N(C(=O)c2ccncc2)C[C@H]1C,7,·,·,·
COc1ccccc1N1CC(C)(C)C(=O)N(C(=O)c2c(F)cccc2Cl)C1=S,-4,-1,-12,81*
COc1ccc(-c2cc3c(=O)n(CC(=O)NCc4ccc(F)cc4)ncn3n2)cc1,-4,-1,-7,50*
O=C(NC1CCCC1)C(c1ccncc1)N(CC1CCCO1)C(=O)Cn1nnc(-c2cccs2)n1 (stereo not drawn),1,0,·,32*
Cc1cccc(OCC(=O)NC(=S)NNC(=O)c2ccncc2)c1,56*,-1,·,-1
O=C(C[C@@H]1CC[C@@H]2[C@H](COC[C@H](O)CN2Cc2ccc(Cl)cc2)O1)NCc1ccccc1Cl,-8,·,·,·
O=c1c(CO)cc(CO)cc(CO)c1O,74*,-2,-3,-8
O=C(NCCN1CCN(C(=O)c2cccc(Br)c2)CC1)C(=O)NCc1ccccc1,-7,0,-2,-2
O=S(=O)(N[C@@H]1CC[C@@H](CCn2cc(-c3ccc(F)cc3)nn2)O[C@H]1CO)c1ccccc1F,-3,·,·,·
Cc1ccc(Cn2c(=O)n(CCC(=O)NCc3ccc4c(c3)OCO4)c(=O)c3ccccc32)cc1,-4,-1,-3,66*
SMILES,ARNT TACC3 PPI,CAL PDZ FP-1,CaV13 FRET inh,CAL PDZ FP-2
O=C(CSc1cccc2cccnc12)Nc1ccccc1F,59*,0,-19,·
COc1ccc(N(CC(=O)NCCc2ccc(OC)c(OC)c2)S(=O)(=O)c2c(C)noc2C)cc1,2,0,-4,73*
C[C@H](CO)N1C[C@H](C)[C@H](CN(C)C(=O)CCCN(C)C)OCCCC[C@H](C)Oc2ccc(NC(=O)Nc3cccc4ccccc34)cc2C1=O,-2,·,·,·
CC(C)(C)S(=O)(=O)c1cnc2c(-c3ccsc3)cnn2c1N,-3,0,-7,48*
C[C@@H]1CN([C@H](C)CO)C(=O)c2cc(C#CCN(C)C)cnc2O[C@H]1CN(C)C(=O)Nc1cccc(F)c1,-2,·,·,·
O=C(NN=C1CCN(Cc2ccccc2)CC1)c1ccccc1O,11,-1,7,-15
O=C1OC(COc2ccc(Br)cc2)CN1c1ccccc1 (stereo not drawn),-2,-1,1,87*
COc1ccccc1-c1sc2ccccc2c1-c1ccc(OCCN2CCCCC2)cc1,5,0,·,-3
Cc1ccc(NC(=O)C(c2ccc(Cl)cc2)N2CCOCC2)cc1 (stereo not drawn),2,-2,0,43*
Cn1cnc(S(=O)(=O)N[C@H]2CC[C@@H](CC(=O)Nc3ccc(-c4ccccc4)cc3)O[C@@H]2CO)c1,-10,·,·,·
O=C(C[C@@H]1C[C@@H]2c3cc(NS(=O)(=O)c4ccc(F)cc4)ccc3O[C@@H]2[C@@H](CO)O1)NCc1cc(F)ccc1F,-7,·,·,·
O=C(NCC1CC1)[C@H]1[C@H](CO)[C@H]2Cn3c(ccc(-c4ccccc4F)c3=O)[C@@H]1N2Cc1ccncc1,2,·,·,·
C=CCNC(=S)NCc1ccccc1OC,-1,0,-6,70*
O=C(NC1CCCC1)c1ccc(CS(=O)(=O)c2ccc(Cl)cc2)o1,-3,-2,-16,70*
Cc1ccc(N2CC(C(=O)Nc3ccc(N(C)C)cc3)CC2=O)cc1C (stereo not drawn),-15,1,-7,60*
O=C(N[C@@H]1CC[C@@H](CCn2cc(-c3ccccc3)nn2)O[C@H]1CO)c1cnccn1,7,·,·,·
Cc1c(C(=O)N2CCCCC2)c(S(=O)(=O)N2CCC(C)CC2)c(C)n1C,-5,-1,-6,75*
O=C(C[C@H]1C=C[C@H](NC(=O)C2CC2)[C@@H](CO)O1)Nc1ccccc1,-9,·,·,·
O=C(N[C@@H]1CC[C@H](CC(=O)N2CCOCC2)O[C@H]1CO)c1ccc2c(c1)OCO2,-9,·,·,·
CCCC(=O)Nc1ccc2c(c1)C(=O)N(C)[C@H]1CC[C@@H](CC(=O)NCC3CC3)O[C@@H]1CO2,-4,·,·,·
O=C(NCc1ccccc1Cl)c1cccc2c1C(=O)c1ccc(-c3ccc(OC(F)(F)F)cc3)cc1S2(=O)=O,-9,-1,·,-3
O=C(N/N=C/c1cc([N+](=O)[O-])ccc1O)c1cccc(N2CCCC2=O)c1,78*,-1,-6,·
C[C@H]1CN([C@@H](C)CO)C(=O)c2cc(C3=CCCCC3)cnc2O[C@@H]1CN(C)CC1CCCC1,-1,·,·,·
COc1ccc(NC(=O)N(C)C[C@@H]2Oc3ccc(NC(=O)C4CCCCC4)cc3C(=O)N([C@H](C)CO)C[C@H]2C)cc1,-4,·,·,·
CC(C)NC(=O)C1CCCN(S(=O)(=O)c2ccc(-n3cnnn3)cc2)C1 (stereo not drawn),-3,1,·,-6
COc1cc(NC(=O)c2cc([N+](=O)[O-])ccc2NC(=O)CNCc2ccccn2)cc(OC)c1,38*,-2,-6,0
CCOC(=O)CC(=O)Nc1nnc(C(C)C)s1,-9,-1,-5,38*
